Test results: ChEMBL document CHEMBL1212777, “Novel VIM metallo-beta-lactamase variant from clinical isolates of Enterobacteriaceae from Algeria” (2010)
Values after ≈ are worked out from the molar mass of the structure shown.

Tests used:
Format in all cases: functional
[1] = tested on: Escherichia coli; assay: Antimicrobial activity against Escherichia coli DH5alpha 2878 transformant expressing beta-lactamase VIM-19 by microdilution method in presence of 0.4 mM EDTA
In short: (§1)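 MIC by dilution on Mueller-Hinton agar, inoculum 10^4 CFU per spot, interpreted by CA-SFM guidelines. Inhibitor combinations where tested: clavulanic acid 2 μg/ml, tazobactam 4 μg/ml, EDTA 0.4 mM. Transconjugants came from rifampin-resistant E. coli C600 selected on rifampin 300 μg/ml plus cefotaxime 0.5 μg/ml. Transformants came from electroporation into E. coli DH5α selected on cefotaxime 0.5 μg/ml.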

[2] = tested on: Escherichia coli; assay: Antimicrobial activity against Escherichia coli DH5alpha 2878 transformant expressing beta-lactamase VIM-19 by microdilution method; in short: as §1
[3] = tested on: Escherichia coli; assay: Antimicrobial activity against Escherichia coli 138 expressing beta-lactamase VIM-19 by microdilution method in presence of 0.4 mM EDTA; in short: as §1
[4] = tested on: Klebsiella pneumoniae; assay: Antimicrobial activity against Klebsiella pneumoniae 2878 strain expressing beta-lactamase VIM-19 […] in presence of 0.4 mM EDTA
[5] = tested on: Klebsiella pneumoniae; assay: Antimicrobial activity against Klebsiella pneumoniae 2878 strain expressing beta-lactamase VIM-19 by microdilution method
In short: (§2)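 Clinical isolates from intensive care patients. MICs by dilution on Mueller-Hinton agar, inoculum 10^4 CFU per spot, read after growth and interpreted by CA-SFM guidelines. Where the line names an inhibitor, it was held at a fixed level: clavulanic acid 2 μg/ml, tazobactam 4 μg/ml, or EDTA 0.4 mM.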

[6] = tested on: Providencia stuartii; assay: Antimicrobial activity against Providencia stuartii 6858 strain expressing beta-lactamase VIM-19 by microdilution method; in short: as §2
[7] = tested on: Providencia stuartii; assay: Antimicrobial activity against Providencia stuartii 6858 strain expressing beta-lactamase VIM-19 by microdilution method in presence of 0.4 mM EDTA; in short: as §2
[8] = tested on: Escherichia coli; assay: Antimicrobial activity against Escherichia coli C600 2878 transconjugate expressing beta-lactamase VIM-19 by microdilution method; in short: as §1
[9] = tested on: Klebsiella pneumoniae; assay: Antimicrobial activity against Klebsiella pneumoniae 6828 strain expressing beta-lactamase VIM-19 by microdilution method in presence of 0.4 mM EDTA; in short: as §2
[10] = tested on: Escherichia coli; assay: Antimicrobial activity against Escherichia coli 138 expressing beta-lactamase VIM-19 by microdilution method; in short: as §2
[11] = tested on: Escherichia coli; assay: Antimicrobial activity against Escherichia coli 2603 strain expressing beta-lactamase VIM-19 by microdilution method in presence of 0.4 mM EDTA; in short: as §2
[12] = tested on: Escherichia coli; assay: Antimicrobial activity against Escherichia coli C600 2878 transconjugate expressing beta-lactamase VIM-19 by microdilution method in presence of 0.4 mM EDTA
In short: (§3)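 Rifampin-resistant E. coli C600 recipient mated with the clinical strain. Transconjugants were selected on agar with rifampin 300 μg/ml plus cefotaxime 0.5 μg/ml. MICs by dilution on Mueller-Hinton agar, inoculum 10^4 CFU per spot, CA-SFM interpretation. Inhibitor at a fixed level: clavulanic acid 2 μg/ml or EDTA 0.4 mM.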

[13] = tested on: Klebsiella pneumoniae; assay: Antimicrobial activity against Klebsiella pneumoniae 6828 strain expressing beta-lactamase VIM-19 by microdilution method; in short: as §2
[14] = tested on: Escherichia coli; assay: Antimicrobial activity against Escherichia coli DH5alpha harbouring plasmid BK-VIM-19 expressing beta-lactamase VIM-19 by microdilution method in presence of 0.4 mM EDTA; in short: as §1
[15] = tested on: Escherichia coli; assay: Antimicrobial activity against Escherichia coli DH5alpha harbouring plasmid BK-VIM-19 expressing beta-lactamase VIM-19 by microdilution method; in short: as §1
[16] = tested on: Escherichia coli; assay: Antimicrobial activity against Escherichia coli 2603 strain expressing beta-lactamase VIM-19 by microdilution method; in short: as §2
[17] = tested on: Escherichia coli; assay: Antimicrobial activity against Escherichia coli harbouring plasmidBK-CMV expressing beta-lactamase VIM-19 […] in presence of 0.4 mM EDTA
[18] = tested on: Escherichia coli; assay: Antimicrobial activity against Escherichia coli harbouring plasmid BK-CMV expressing beta-lactamase VIM-19 by microdilution method; in short: as §1
[19] = tested on: Klebsiella pneumoniae; assay: Antimicrobial activity against Klebsiella pneumoniae 6828 strain expressing beta-lactamase VIM-19 by microdilution method in presence of 2 ug/ml clavulanic acid; in short: as §2
[20] = tested on: Escherichia coli; assay: Antimicrobial activity against Escherichia coli C600 2878 transconjugate expressing beta-lactamase VIM-19 by microdilution method in presence of 2 ug/ml clavulanic acid; in short: as §3
[21] = tested on: Escherichia coli; assay: Antimicrobial activity against Escherichia coli DH5alpha harbouring plasmid BK-VIM-19 expressing beta-lactamase VIM-19 by microdilution method in presence of 2 ug/ml clavulanic acid; in short: as §1
[22] = tested on: Providencia stuartii; assay: Antimicrobial activity against Providencia stuartii 6858 strain expressing beta-lactamase VIM-19 by microdilution method in presence of 2 ug/ml clavulanic acid; in short: as §2
[23] = tested on: Escherichia coli; assay: Antimicrobial activity against Escherichia coli 138 expressing beta-lactamase VIM-19 by microdilution method in presence of 2 ug/ml clavulanic acid; in short: as §2
[24] = tested on: Escherichia coli; assay: Antimicrobial activity against Escherichia coli harbouring plasmidBK-CMV expressing beta-lactamase VIM-19 […] in presence of 2 ug/ml clavulanic acid
[25] = tested on: Escherichia coli; assay: Antimicrobial activity against Escherichia coli 2603 strain expressing beta-lactamase VIM-19 by microdilution method in presence of 2 ug/ml clavulanic acid; in short: as §2
[26] = tested on: Klebsiella pneumoniae; assay: Antimicrobial activity against Klebsiella pneumoniae 2878 strain expressing beta-lactamase VIM-19 by microdilution method in presence of 2 ug/ml clavulanic acid; in short: as §2
[27] = tested on: Escherichia coli; assay: Antimicrobial activity against Escherichia coli DH5alpha 2878 transformant expressing beta-lactamase VIM-19 by microdilution method in presence of 2 ug/ml clavulanic acid; in short: as §1

Structure (SMILES)	MIC [1] [µg/mL]	MIC [2] [µg/mL]	MIC [3] [µg/mL]	MIC [4] [µg/mL]	MIC [5] [µg/mL]	MIC [6] [µg/mL]	MIC [7] [µg/mL]	MIC [8] [µg/mL]	MIC [9] [µg/mL]	MIC [10] [µg/mL]	MIC [11] [µg/mL]	MIC [13] [µg/mL]	MIC [14] [µg/mL]	MIC [15] [µg/mL]	MIC [16] [µg/mL]	MIC [17] [µg/mL]	MIC [18] [µg/mL]	further results
C[C@@H](O)[C@H]1C(=O)N2C(C(=O)O)=C(S[C@@H]3CN[C@H](C(=O)Nc4cccc(C(=O)O)c4)C3)[C@H](C)[C@H]12	< 0.12	8 (≈ 16.8 µM)	0.25	0.25	64 (≈ 135 µM)	32 (≈ 67.3 µM)	< 0.12	1 (≈ 2.1 µM)	< 0.12	32 (≈ 67.3 µM)	< 0.12	16 (≈ 33.6 µM)	< 0.12	4 (≈ 8.41 µM)	16 (≈ 33.6 µM)	< 0.12	< 0.12	MIC [12]: < 0.12 µg/mL
CO/N=C(\C(=O)N[C@@H]1C(=O)N2C(C(=O)[O-])=C(C[N+]3(C)CCCC3)CS[C@H]12)c1csc(N)n1		4 (≈ 8.32 µM)			64 (≈ 133 µM)	2 (≈ 4.16 µM)				64 (≈ 133 µM)		4 (≈ 8.32 µM)			4 (≈ 8.32 µM)		< 0.12	
CC1(C)S[C@@H]2[C@H](NC(=O)[C@H](N)c3ccc(O)cc3)C(=O)N2[C@H]1C(=O)O [AMOXICILLIN]		> 2050			> 2050	> 2050		> 2050		> 2050		> 2050		> 2050	> 2050		4 (≈ 10.9 µM)	MIC [19]: > 2050 µg/mL; MIC [20]: > 2050 µg/mL; MIC [21]: > 2050 µg/mL; MIC [22]: > 2050 µg/mL; MIC [23]: > 2050 µg/mL; MIC [24]: 4 µg/mL; MIC [25]: > 2050 µg/mL; MIC [26]: > 2050 µg/mL; MIC [27]: > 2050 µg/mL
CC(C)(O/N=C(\C(=O)N[C@@H]1C(=O)N2C(C(=O)[O-])=C(C[n+]3ccccc3)CS[C@H]12)c1csc(N)n1)C(=O)O [CEFTAZIDIME]	8	128 (≈ 234 µM)	128	8	128 (≈ 234 µM)	64 (≈ 117 µM)	4	32 (≈ 58.5 µM)	8	512 (≈ 937 µM)	16	64 (≈ 117 µM)	0.12	32 (≈ 58.5 µM)	128 (≈ 234 µM)	0.12	0.12 (≈ 0.22 µM)	
